The source of these data is ChEMBL document CHEMBL1255279, “Selection for high-level telithromycin resistance in Staphylococcus aureus yields mutants resulting from an rplB-to-rplV gene conversion-like event” (2008).

As a reminder, the MIC is the lowest concentration found to suppress growth. Read a high MIC as a need for much substance.

Molecules are shown by their SMILES. In brackets after ≈: the same amount, converted by molar mass.

Experiment [1] deals with Staphylococcus aureus. Description: Antibacterial activity against Telithromycin resistant Staphylococcus aureus isolate KT02 carrying rplB-derived insertion of L22 ribosomal protein.
The subject of experiment [2] is Staphylococcus aureus. Description: Antibacterial activity against Telithromycin resistant Staphylococcus aureus isolate KT09 carrying rplD and rplV mutant genes. It is filed as functional. The procedure, abridged: (§1)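 MICs determined in Luria-Bertani medium at 37°C. Resistant mutants of S. aureus RN4220 came from spreading 0.3 ml of an overnight brain heart infusion broth culture onto Luria-Bertani plates containing 1 μg/ml telithromycin. These plates were incubated at 37°C for 1 week.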

The subject of experiment [3] is Staphylococcus aureus. As to the kind of experiment: Antibacterial activity against Telithromycin resistant Staphylococcus aureus isolate KT10 carrying rplD and rplV mutant genes. In kind it is functional. In outline: as §1
For experiment [4], the system named is Staphylococcus aureus. Description: Antibacterial activity against Telithromycin resistant Staphylococcus aureus isolate KT01 carrying rplB-derived insertion of L22 ribosomal protein.
In experiment [5] the test system is Staphylococcus aureus. Description: Antibacterial activity against Telithromycin resistant Staphylococcus aureus isolate KT05 carrying rplD and rplV mutant genes. In kind it is functional. The procedure, abridged: as §1
The subject of experiment [6] is Staphylococcus aureus. Description: Antibacterial activity against Telithromycin resistant Staphylococcus aureus isolate KT04 carrying duplication in the carboxy-terminal region of L22 ribosomal protein. It is filed as functional. The procedure, abridged:
as §1

The test system of experiment [7] is Staphylococcus aureus. As to the kind of experiment: Antibacterial activity against Telithromycin resistant Staphylococcus aureus isolate KT11 carrying rplD and rplV mutant genes. It is filed as functional. The procedure, abridged:
as §1

For experiment [8], the system named is Staphylococcus aureus. As to the kind of experiment: Antibacterial activity against Telithromycin resistant Staphylococcus aureus RN4220 carrying rplD and rplV genes. It is filed as functional. The procedure, abridged: as §1
Experiment [9] concerns Staphylococcus aureus. Description: Antibacterial activity against Telithromycin resistant Staphylococcus aureus isolate KT06 carrying duplication in the carboxy-terminal region of L22 ribosomal protein. In kind it is functional. In outline: as §1

In the case of `CC[C@H]1OC(=O)[C@H](C)[C@@H](O[C@H]2C[C@@](C)(OC)[C@@H](O)[C@H](C)O2)[C@H](C)[C@@H](O[C@@H]2O[C@H](C)C[C@H](N(C)C)[C@H]2O)[C@](C)(O)C[C@@H](C)C(=O)[C@H](C)[C@@H](O)[C@]1(C)O` [ERYTHROMYCIN], the MIC in the experiment with Staphylococcus aureus [1] was determined as 32 µg/mL (≈ 43.6 µM); against Staphylococcus aureus [2], 8 µg/mL (≈ 10.9 µM); against Staphylococcus aureus [3], 4 µg/mL (≈ 5.45 µM); against Staphylococcus aureus [4], 32 µg/mL (≈ 43.6 µM); in the experiment with Staphylococcus aureus [5] it was 32 µg/mL (≈ 43.6 µM); in the experiment with Staphylococcus aureus [6] it was 32 µg/mL (≈ 43.6 µM). For the same compound, the MIC in the experiment with Staphylococcus aureus [7] amounted to 16 µg/mL (≈ 21.8 µM); with Staphylococcus aureus [8] it was 0.12 µg/mL (≈ 0.164 µM); in the experiment with Staphylococcus aureus [9] it was 16 µg/mL (≈ 21.8 µM).

On to `CC[C@H]1OC(=O)[C@H](C)C(=O)[C@H](C)[C@@H](O[C@@H]2O[C@H](C)C[C@H](N(C)C)[C@H]2O)[C@](C)(OC)C[C@@H](C)C(=O)[C@H](C)[C@H]2N(CCCCn3cnc(-c4cccnc4)c3)C(=O)O[C@]12C` [TELITHROMYCIN], for which the MIC is 8 µg/mL (≈ 9.85 µM) in the experiment on Staphylococcus aureus [1]; 2 µg/mL (≈ 2.46 µM) with Staphylococcus aureus [2]; 4 µg/mL (≈ 4.93 µM) in the experiment with Staphylococcus aureus [3]; 16 µg/mL (≈ 19.7 µM) with Staphylococcus aureus [4]; 16 µg/mL (≈ 19.7 µM) with Staphylococcus aureus [5]; 16 µg/mL (≈ 19.7 µM) against Staphylococcus aureus [6]. Besides, the MIC with Staphylococcus aureus [7] was 8 µg/mL (≈ 9.85 µM); against Staphylococcus aureus [8], 0.03 µg/mL (≈ 0.0369 µM); in the experiment with Staphylococcus aureus [9], 4 µg/mL (≈ 4.93 µM).
